From ChEMBL document CHEMBL1139747, “Pyridine-2-propanoic acids: Discovery of dual PPARalpha/gamma agonists as antidiabetic agents” (Bioorg Med Chem Lett, 2006)

Columns and labels:
[1] = molecular target: T1, Peroxisome proliferator-activated receptor alpha (Homo sapiens, UniProt Q07869); experiment: Agonist activity at human PPAR alpha in HepG2 cells by PPAR-GAL4 transactivation assay; format: functional, cell-based
T1 sequence (Q07869 whole entry): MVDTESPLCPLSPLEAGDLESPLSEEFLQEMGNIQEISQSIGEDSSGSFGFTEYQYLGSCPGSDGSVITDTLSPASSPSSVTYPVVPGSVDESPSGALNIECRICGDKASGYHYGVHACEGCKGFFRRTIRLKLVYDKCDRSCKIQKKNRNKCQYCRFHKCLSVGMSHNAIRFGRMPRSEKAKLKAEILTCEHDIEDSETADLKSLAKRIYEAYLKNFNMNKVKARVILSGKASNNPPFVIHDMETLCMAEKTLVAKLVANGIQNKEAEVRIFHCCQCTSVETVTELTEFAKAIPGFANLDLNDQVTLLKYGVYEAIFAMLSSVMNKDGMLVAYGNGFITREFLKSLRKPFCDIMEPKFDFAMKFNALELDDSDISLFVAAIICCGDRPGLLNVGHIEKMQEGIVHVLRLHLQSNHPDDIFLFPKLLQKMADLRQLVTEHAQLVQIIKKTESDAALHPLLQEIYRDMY

[2] = molecular target: T2, Peroxisome proliferator-activated receptor alpha (Homo sapiens) (UniProt Q07869); experiment: Agonist activity at human PPAR alpha in HepG2 cells by PPAR-GAL4 transactivation assay relative to GW-2331; format: functional, cell-based
T2 sequence (whole entry): T1 sequence (Q07869 whole entry)
In short: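 Human PPARα–GAL4 chimera in HepG2 cells, transactivation read-out. Compounds titrated. EC50 taken as the concentration giving half of the compound's own maximal response. Percent maximal activation expressed relative to GW2331 as the standard full agonist. Where no plateau was reached, only maximal activity was reported.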

[3] = molecular target: T3, Peroxisome proliferator-activated receptor gamma (Homo sapiens, UniProt P37231); experiment: Agonist activity at human PPAR gamma in HepG2 cells by PPAR-GAL4 transactivation assay; format: functional, cell-based
T3 sequence (P37231 whole entry): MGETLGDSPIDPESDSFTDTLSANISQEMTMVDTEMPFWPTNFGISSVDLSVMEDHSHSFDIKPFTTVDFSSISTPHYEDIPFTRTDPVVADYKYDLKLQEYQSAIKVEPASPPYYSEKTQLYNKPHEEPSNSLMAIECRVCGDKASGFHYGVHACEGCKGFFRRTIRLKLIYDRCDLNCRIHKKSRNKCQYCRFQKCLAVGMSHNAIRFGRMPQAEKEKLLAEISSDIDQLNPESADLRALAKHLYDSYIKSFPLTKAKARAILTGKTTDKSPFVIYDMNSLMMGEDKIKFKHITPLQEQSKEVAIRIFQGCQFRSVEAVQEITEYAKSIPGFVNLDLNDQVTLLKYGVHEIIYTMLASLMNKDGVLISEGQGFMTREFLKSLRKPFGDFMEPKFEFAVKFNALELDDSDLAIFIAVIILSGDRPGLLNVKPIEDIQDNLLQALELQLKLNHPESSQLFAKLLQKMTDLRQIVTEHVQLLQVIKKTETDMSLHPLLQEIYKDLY

[4] = molecular target: T1, Peroxisome proliferator-activated receptor alpha; experiment: Displacement of radiolabeled GW-2331 from human PPAR alpha by SPA assay
[5] = molecular target: T3, Peroxisome proliferator-activated receptor gamma; experiment: Displacement of radiolabeled darglitazone from human PPAR gamma by SPA assay
Mus musculus [6] = experiment: Increase in body weight in db/db mouse at 3 mg/kg, po after 8 day; format: functional
Mus musculus [7] = experiment: Reduction of plasma glucose in db/db mouse at 3 mg/kg, po after 8 day; format: functional; parameters: scale not given: the % may be the effect or the level left
Mus musculus [8] = experiment: Increase in body weight in db/db mouse at 30 mg/kg, po after 8 day; format: functional
Mus musculus [9] = experiment: Reduction of hematocrit in db/db mouse at 30 mg/kg, po after 8 day; format: functional; parameters: scale not given: the % may be the effect or the level left
Mus musculus [10] = experiment: Reduction of plasma triglycerides in db/db mouse at 30 mg/kg, po after 8 day; format: functional; parameters: scale not given: the % may be the effect or the level left
Mus musculus [11] = experiment: Reduction of plasma glucose in db/db mouse at 30 mg/kg, po after 8 day; format: functional; parameters: scale not given: the % may be the effect or the level left
Mus musculus [12] = experiment: Reduction of plasma triglycerides in db/db mouse at 3 mg/kg, po after 8 day; format: functional; parameters: scale not given: the % may be the effect or the level left
Mus musculus [13] = experiment: Reduction of hematocrit in db/db mouse at 3 mg/kg, po after 8 day; format: functional; parameters: scale not given: the % may be the effect or the level left
[14] = molecular target: T2, Peroxisome proliferator-activated receptor alpha (Homo sapiens); conditions: 100 uM
[15] = Half life in orally dosed Sprague-Dawley rat; format: ADME, organism-based; conditions: in vivo, po
In short: (§1)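 Male Sprague–Dawley rats were given the compound both orally and intravenously. Clearance comes from the iv leg. Half-life and AUC come from the oral leg, with AUC reported dose-normalized. Oral bioavailability compares the oral and iv exposures.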

[16] = Clearance in iv dosed Sprague-Dawley rat; format: ADME, organism-based; conditions: in vivo; in short: as §1
[17] = Oral bioavailability in Sprague-Dawley rat; format: ADME, organism-based; conditions: in vivo; in short: as §1
[18] = AUC in orally dosed Sprague-Dawley rat; format: ADME, organism-based; conditions: plasma, po; in short: as §1

Structure (SMILES)	EC50 [1] [nM]	Activity [2] [%]	EC50 [3] [nM]	Ki [4] [nM]	other results
COc1ccc(-c2nc(CCOc3ccc(CC4(C(=O)O)CCCO4)nc3)c(C)o2)cc1 (stereo unspecified)	437	95	105	840	–
CCOC(Cc1ccc(OCCc2nc(-c3ccccc3)oc2C)cn1)C(=O)O (stereo unspecified)	1230	100	129	2000	Ki [5]: 73 nM
Cc1oc(-c2ccc(Cl)cc2)nc1CCOc1ccc(CC2(C(=O)O)CCCO2)nc1 (stereo unspecified)	48	122	130	–	–
COC(Cc1ccc(OCCc2nc(-c3ccccc3)oc2C)cn1)C(=O)O (stereo unspecified)	3140	95	280	3700	Ki [5]: 348 nM
CN(CCOc1ccc(CC2SC(=O)NC2=O)cc1)c1ccccn1 (stereo unspecified) [ROSIGLITAZONE]	–	–	–	–	Activity (Mus musculus [6]): 9.5%; Activity (Mus musculus [7]): 51%; Activity (Mus musculus [8]): 17.4%; Activity (Mus musculus [9]): 5.2%; Activity (Mus musculus [10]): 106%; Activity (Mus musculus [11]): 74%; Activity (Mus musculus [12]): 83%; Activity (Mus musculus [13]): 1.2%; inhibition [14]: 45%
CCOC(Cc1ccc(OCCCc2nc(-c3ccccc3)oc2C)cn1)C(=O)O (stereo unspecified)	886	76	–	840	–
COc1cccc(-c2nc(CCOc3ccc(CC4(C(=O)O)CCCO4)nc3)c(C)o2)c1 (stereo unspecified)	1570	98	5	–	–
COC(C)(Cc1ccc(OCCc2nc(-c3ccccc3)oc2C)cn1)C(=O)O (stereo unspecified)	882	114	335	4800	Ki [5]: 1600 nM
Cc1oc(-c2ccccc2)nc1CCOc1ccc(C[C@]2(C(=O)O)CCCO2)nc1	–	97	–	–	Activity (Mus musculus [6]): 15.5%; Activity (Mus musculus [7]): 74%; half-life [15]: 1.6 h; Activity (Mus musculus [8]): 20.5%; clearance [16]: 16.7 mL/min/kg; Activity (Mus musculus [9]): 4.4%; Activity (Mus musculus [10]): 119%; bioavailability [17]: 58%; AUC [18]: 1200 ng·h/mL; Activity (Mus musculus [11]): 94%; Activity (Mus musculus [12]): 105%; Activity (Mus musculus [13]): 4.3%

More lines, main results first:

EC50 [1] [nM]	Activity [2] [%]	EC50 [3] [nM]	Ki [4] [nM]	Structure (SMILES)	other results
–	6	–	–	Cc1oc(-c2ccccc2)nc1CCOc1ccc(C[C@@]2(C(=O)O)CCCO2)nc1	–
867	93	12	–	Cc1cccc(-c2nc(CCOc3ccc(CC4(C(=O)O)CCCO4)nc3)c(C)o2)c1 (stereo unspecified)	–
–	90	–	–	Cc1oc(-c2ccccc2)nc1CCOc1ccc(CC2(C(=O)O)CCCO2)nc1 (stereo unspecified)	–
> 10000	58	2500	–	Cc1oc(-c2ccccc2)nc1CCOc1ncc(CC2(C(=O)O)CCCO2)cn1 (stereo unspecified)	–
1890	77	156	3490	Cc1oc(-c2ccccc2)nc1CCOc1cnc(CC2(C(=O)O)CCCO2)cn1 (stereo unspecified)	Ki [5]: 160 nM
> 10000	5	> 10000	–	Cc1oc(-c2ccccc2)nc1CCOc1ccc(CC2(C(=O)O)CCCCO2)nc1 (stereo unspecified)	–
